Like-named read-outs stand apart in the source and are kept apart here.
Columns and labels:
[1] = system: nifedipine oxidation (NFO) activity; format: in vitro ADME, rat; conditions: rat, probe nifedipine; for IC50: rat hepatic (liver) microsomes, IC50, NFO activity, Liver, ingredient, 10-min NADPH-fortified pre-incubation; for inhibition at 100 µM: rat hepatic and intestinal microsomes
[2] = cited from earlier work; for Cmax: read-out: Cmax levels of plasma, rats orally treated with a single dose of 8 g/kg lyophilized SMS
[3] = rat plasma; nifedipine 3 mg/kg oral; control group (water)
[4] = system: nifedipine oxidation (NFO) activities in rat hepatic microsomes; format: in vitro ADME; conditions: read-out: IC50, NFO activity, Liver; ingredient; 10-min NADPH-fortified pre-incubation
[5] = biological target: T1, NADPH-P450 reductase (CPR) (Homo sapiens, UniProt P16435); test: Dialysis experiment, CPR activity; format: in vitro ADME; conditions: recombinant CYP3A4 system
T1 sequence (P16435 1-677): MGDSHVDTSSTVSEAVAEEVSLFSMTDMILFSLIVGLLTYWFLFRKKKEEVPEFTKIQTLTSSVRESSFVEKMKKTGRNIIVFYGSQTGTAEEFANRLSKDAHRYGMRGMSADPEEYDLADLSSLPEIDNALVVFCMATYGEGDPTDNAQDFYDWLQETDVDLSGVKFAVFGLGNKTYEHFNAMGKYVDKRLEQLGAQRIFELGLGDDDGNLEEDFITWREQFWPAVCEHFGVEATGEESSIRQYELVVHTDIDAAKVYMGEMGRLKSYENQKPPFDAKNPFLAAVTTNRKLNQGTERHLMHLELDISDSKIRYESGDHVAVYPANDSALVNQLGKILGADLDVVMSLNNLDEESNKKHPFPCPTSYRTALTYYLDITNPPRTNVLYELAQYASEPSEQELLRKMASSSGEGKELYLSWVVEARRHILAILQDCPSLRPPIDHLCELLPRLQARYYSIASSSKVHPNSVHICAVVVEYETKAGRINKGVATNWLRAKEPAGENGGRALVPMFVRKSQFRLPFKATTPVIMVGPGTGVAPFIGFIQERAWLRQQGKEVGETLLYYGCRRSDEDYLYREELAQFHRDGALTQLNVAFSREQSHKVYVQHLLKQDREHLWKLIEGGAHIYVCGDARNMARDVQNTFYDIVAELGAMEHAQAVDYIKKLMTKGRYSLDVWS
Outline: (§1)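 E. coli membranes co-expressing human CYP3A4 and CPR (20 nM) were incubated 30 min at 37 °C with 3–20 μM test compound and an NADPH-generating system (pH 7.4), with DMSO vehicle controls. They were dialysed (10 kDa) at 4 °C against phosphate/0.1 mM EDTA with three 30-min buffer changes. […] Means of three determinations.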

human CYP3A4 [6] = biological target: T2, human CYP3A4 (Homo sapiens, UniProt P08684, S18F); test: Dialysis experiment, remaining NFO activity; format: in vitro ADME; conditions: 30-min NADPH-fortified pre-incubation
Outline: as §1

[7] = system: nifedipine oxidation (NFO) activities in rat intestinal microsomes; format: in vitro ADME; conditions: read-out: IC50, NFO activity, Intestine; ingredient; 10-min NADPH-fortified pre-incubation
human CYP3A4 [8] = biological target: T2, human CYP3A4; test: Time-dependent inactivation kinetics of human CYP3A4; format: in vitro ADME
Outline: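 Recombinant CYP3A4 was pre-incubated with NADPH and test compound (DMSO vehicle) for varying times, and residual NFO was measured. K_app is the slope of ln % remaining activity versus time. k_inact and K_I came from nonlinear fit of K_app = k_inact·I/(I+K_I), with double-reciprocal starting values. The partition ratio came from titrating remaining activity after 30-min incubation against inhibitor:CYP3A4 molar ratio. […] Means of three determinations.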

human CYP3A4 [9] = biological target: T2, human CYP3A4; format: in vitro ADME; conditions: for Ratio IC50(+)/IC50(−): IC50 shift after 10-min pre-incubation; for IC50: NFO activity; for Predicted threshold of unbound inhibitor concentration causing a 2-fold AUC increase: high-throughput method from IC50 values
[10] = Literature pharmacokinetics of herbal ingredients in rats; format: in vivo; conditions: SMS once daily, estimated from half-life
[11] = linear regression of double reciprocal plots (r = 0.97)
[12] = nonlinear regression analysis (r = 0.98)
[13] = rats treated with 8 g/kg lyophilized SMS
[14] = IC50(+), 10-min NADPH-fortified pre-incubation
[15] = IC50(−), without pre-incubation

Work on `COc1cc(C[C@H]2C(=O)OC[C@@H]2Cc2ccc(OC)c(OC)c2)ccc1O` [Arctigenin] yielded an IC50 [1] of over 100 µM and an inhibition at 100 µM [1] of at most 50%.
In the case of `CC(C)=CCC/C(C)=C/COc1c2ccoc2cc2oc(=O)ccc12` [Bergamottin, bergamottin, reference compound], the tmax ([2]; rats) is listed as 0.5 h.
With `COC(=O)c1c(C)nc(C)c(C(=O)OC)c1-c1ccccc1[N+](=O)[O-]` [Dehydronifedipine] the “AUC0−t of dehydronifedipine” value [3] was 100 ± 10 ng·h/mL, the “AUC0−∞ of dehydronifedipine” value [3] was 130 ± 10 ng·h/mL and the Cmax of dehydronifedipine [3] was 40 ± 10 ng/mL. For the same compound, the t1/2 of dehydronifedipine [3] was 2.36 ± 0.33 h and the tmax of dehydronifedipine [3] was 0.54 ± 0.10 h.
Work on `CC(C)=CCC[C@](C)(O[C@@H]1O[C@H](CO[C@@H]2O[C@H](CO)[C@@H](O)[C@H](O)[C@H]2O)[C@@H](O)[C@H](O)[C@H]1O)[C@H]1CC[C@]2(C)[C@@H]1[C@H](O)C[C@@H]1[C@@]3(C)CC[C@H](O[C@@H]4O[C@H](CO)[C@@H](O)[C@H](O)[C@H]4O[C@@H]4O[C@H](CO)[C@@H](O)[C@H](O)[C@H]4O)C(C)(C)[C@@H]3CC[C@]12C` [Ginsenoside Rb1, ginsenoside Rb1] yielded an IC50 [1] of over 100 µM.
`CC(C)=CCC[C@](C)(O[C@@H]1O[C@H](CO)[C@@H](O)[C@H](O)[C@H]1O)[C@H]1CC[C@]2(C)[C@@H]1[C@H](O)C[C@@H]1[C@@]3(C)CC[C@H](O[C@@H]4O[C@H](CO)[C@@H](O)[C@H](O)[C@H]4O[C@@H]4O[C@H](CO)[C@@H](O)[C@H](O)[C@H]4O)C(C)(C)[C@@H]3CC[C@]12C` [Ginsenoside Rd, ginsenoside Rd] gave an IC50 [1] of 80.2 ± 33.3 µM.
In the case of `Cc1c(O)c(C)c2c(c1O)C(=O)[C@H](Cc1ccc3c(c1)OCO3)CO2` [Methylophiopogonanone A, methylophiopogonanone A], the IC50 [4] is listed as 16.8 ± 2.6 µM, the “CPR activity before or after dialysis” value [5] is listed as “not affected” and the half-life ([2]; rats treated with Qingzao Jiufei decoction (4.6 g/kg)) is listed as 8 to 9 h. The “inhibition of NFO after dialysis” value (human CYP3A4 [6]) was “could not be restored”, the IC50 [7] was 11.6 ± 0.7 µM and the partition ratio (human CYP3A4 [8]; 30 min incubation, molar ratio metabolized per CYP3A4 inactivated) was 54. The turnover number (human CYP3A4 [8]; 30 min incubation, titration of remaining NFO activity) was 55, the “apparent KI” value (human CYP3A4 [8]; [11]) was 9.1 µM and the kinact (human CYP3A4 [8]; [11]) was 0.058 min⁻¹. For the same compound, the “apparent KI” value (human CYP3A4 [8]; [12]) was 13.3 ± 5.9 µM, the kinact (human CYP3A4 [8]; [12]) was 0.068 ± 0.009 min⁻¹ and the “predicted threshold for causing a 2-fold increase in AUC” value (human CYP3A4 [8]; using inhibition constants (inactivation kinetics)) was 79.7 nM. For the same compound, the “Ratio IC50(+)/IC50(−)” value (human CYP3A4 [9]) was 0.48, the IC50 (human CYP3A4 [9]; 10-min NADPH-fortified pre-incubation) was 17.4 ± 2.1 µM and the IC50 (human CYP3A4 [9]; without pre-incubation) was 36.5 ± 7 µM. The “Predicted threshold of unbound inhibitor concentration causing a 2-fold AUC increase” value (human CYP3A4 [9]) was 45.0 nM.
Compound `C[C@@H]1CC[C@@]2(OC1)O[C@H]1C[C@H]3[C@@H]4CC=C5C[C@@H](O)C[C@@H](O[C@@H]6O[C@H](C)[C@H](O)[C@H](O[C@@H]7OC[C@@H](O)[C@H](O)[C@H]7O)[C@H]6O[C@@H]6O[C@@H](C)[C@H](O)[C@@H](O)[C@H]6O)[C@]5(C)[C@H]4CC[C@]3(C)[C@H]1[C@@H]2C` [Ophiopogonin D, ophiopogonin D] has an IC50 [4] of over 100 µM and an IC50 [7] of over 100 µM.
Work on `CC1(C)CCC[C@](C)([C@H]2CC[C@]3(C)[C@@H]2[C@H](O)C[C@@H]2[C@@]4(C)CC[C@H](O)C(C)(C)[C@@H]4[C@@H](O)C[C@]23C)O1` [Panaxatriol, panaxatriol] yielded an IC50 [1] of over 100 µM.
Work on `CC(C)=CCC[C@](C)(O)[C@H]1CC[C@]2(C)[C@@H]1[C@H](O)C[C@@H]1[C@@]3(C)CC[C@H](O)C(C)(C)[C@@H]3[C@@H](O)C[C@]12C` [Protopanaxatriol, protopanaxatriol] yielded an IC50 [4] of over 100 µM and an IC50 [7] of over 100 µM.
`C[C@@H]1CC[C@@]2(OC1)O[C@H]1C[C@H]3[C@@H]4CC=C5C[C@@H](O)C[C@@H](O)[C@]5(C)[C@H]4CC[C@]3(C)[C@H]1[C@@H]2C` [Ruscogenin, ruscogenin] showed an IC50 [1] of over 100 µM and an inhibition at 100 µM [1] of at most 50%.
In the case of `COc1cc2c(c(OC)c1OC)-c1c(cc3c(c1OC)OCO3)CC(C)C(C)C2` (centres unmarked) [Schisandrin B], the tmax ([2]; SMS (8 g/kg)-treated rats) is given as 1.6 h, the tmax ([2]; Schisandra Fructus extract (5 g/kg)-treated rats) is given as 4.1 h and the half-life [2, 13] is given as 7 h. For the same compound, the Cmax [2] was 28.6 nM, the IC50 [7] was 8.9 ± 1.4 µM and the IC50 (human CYP3A4 [9]; [14]) was 1.5 ± 0.2 µM. For the same compound, the IC50 (human CYP3A4 [9]; [15]) was 6.1 ± 1.4 µM, the “Ratio IC50(+)/IC50(−)” value (human CYP3A4 [9]) was 0.25 and the “Predicted threshold of unbound inhibitor concentration causing a 2-fold AUC increase” value (human CYP3A4 [9]) was 7.69 nM.
In the case of `COc1cc2c(c(OC)c1OC)-c1c(cc3c(c1OC)OCO3)C[C@H](C)[C@](C)(O)[C@H]2OC(=O)c1ccccc1` [Schisantherin A, schisantherin A], the tmax ([2]; SMS (8 g/kg)-treated rats) is given as 2.3 h, the half-life [2, 13] is given as 30 h and the Cmax [2] is given as 7.1 nM. The “time required for accumulating to reach the steady-state” value [10] was “at least 8 days”, the IC50 (human CYP3A4 [9]; [14]) was 0.06 ± 0.01 µM and the IC50 (human CYP3A4 [9]; [15]) was 0.17 ± 0.05 µM. For the same compound, the “Ratio IC50(+)/IC50(−)” value (human CYP3A4 [9]) was 0.35 and the “Predicted threshold of unbound inhibitor concentration causing a 2-fold AUC increase” value (human CYP3A4 [9]) was 0.34 nM.

Reference: publication PMC9931008 (Journal of Food and Drug Analysis, 2022)
